ChEMBL document CHEMBL1142590, “Triterpenoid saponins from the roots of Pulsatilla koreana” (2005)
Values after ≈ are worked out from the molar mass of the structure shown.

Test system: A549
Assay: Cytotoxicity against human A549 cells after 48 hrs by SRB assay
Format: functional
Settings: A549, 48 h, read-out: ED50 (the source's name)
In short: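 A-549 human lung carcinoma cells grown adherent in RPMI-1640 with 5% heat-inactivated FBS, 37 °C, 5% CO2, humidified. Cells seeded in 96-well plates, preincubated 24 h, then exposed to compounds for 48 h. Fixed with cold 10% TCA, stained with 0.4% SRB in 1% acetic acid, OD read at 540 nm. ED50 = 50% growth inhibition; doxorubicin positive control.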

First: C[C@@H]1O[C@@H](O[C@H]2[C@H](O[C@H]3CC[C@@]4(C)[C@@H](CC[C@]5(C)[C@@H]4CC=C4[C@H]6CC(C)(C)CC[C@]6(C(=O)O)CC[C@]45C)[C@]3(C)CO)OC[C@H](O)[C@@H]2O)[C@H](O)[C@H](O[C@@H]2O[C@H](CO)[C@@H](O[C@@H]3O[C@H](CO)[C@@H](O)[C@H](O)[C@H]3O)[C@H](O)[C@H]2O)[C@H]1O
Second: C[C@@H]1O[C@@H](O[C@H]2[C@H](O[C@H]3CC[C@]4(C)[C@H]5CC=C6[C@H]7CC(C)(C)CC[C@]7(C(=O)O)CC[C@@]6(C)[C@]5(C)CC[C@H]4C3(C)C)OC[C@H](O[C@@H]3O[C@H](CO)[C@@H](O)[C@H](O)[C@H]3O)[C@@H]2O)[C@H](O)[C@H](O)[C@H]1O
The EC50 of the first is higher: over 10 µg/mL for the first, 2.6 µg/mL (≈ 2.9 µM) for the second.

C=C(C)[C@@H]1CC[C@]2(C(=O)O)CC[C@]3(C)[C@H](CC[C@@H]4[C@@]5(C)CC[C@H](O[C@@H]6OC[C@H](O[C@@H]7O[C@H](CO)[C@@H](O)[C@H](O)[C@H]7O)[C@H](O)[C@H]6O[C@@H]6O[C@@H](C)[C@H](O)[C@@H](O)[C@H]6O)C(C)(C)[C@@H]5CC[C@]43C)[C@@H]12 and C=C(C)[C@@H]1CC[C@]2(C(=O)O)CC[C@]3(C)[C@H](CC[C@@H]4[C@@]5(C)CC[C@H](O[C@@H]6OC[C@H](O[C@@H]7O[C@H](CO)[C@@H](O)[C@H](O)[C@H]7O)[C@H](O)[C@H]6O[C@@H]6O[C@@H](C)[C@H](O)[C@@H](O)[C@H]6O)[C@@](C)(CO)[C@@H]5CC[C@]43C)[C@@H]12 cannot be ordered by EC50: over 10 µg/mL for the first, over 10 µg/mL for the second.

C=C(C)[C@@H]1CC[C@]2(C(=O)O)CC[C@]3(C)[C@H](CC[C@@H]4[C@@]5(C)CC[C@H](O[C@@H]6OC[C@H](O[C@@H]7O[C@H](CO)[C@@H](O)[C@H](O)[C@H]7O)[C@H](O)[C@H]6O)[C@@](C)(CO)[C@@H]5CC[C@]43C)[C@@H]12 and C=C(C)[C@@H]1CC[C@]2(C(=O)O)CC[C@]3(C)[C@H](CC[C@@H]4[C@@]5(C)CC[C@H](O[C@@H]6OC[C@H](O)[C@H](O)[C@H]6O[C@@H]6O[C@@H](C)[C@H](O)[C@@H](O[C@@H]7O[C@H](CO)[C@@H](O)[C@H](O)[C@H]7O)[C@H]6O)[C@@](C)(CO)[C@@H]5CC[C@]43C)[C@@H]12 cannot be ordered by EC50: over 10 µg/mL for the first, over 10 µg/mL for the second.

Going from C=C(C)[C@@H]1CC[C@]2(C(=O)O)CC[C@]3(C)[C@H](CC[C@@H]4[C@@]5(C)CC[C@H](O[C@@H]6OC[C@H](O)[C@H](O)[C@H]6O[C@@H]6O[C@@H](C)[C@H](O)[C@@H](O[C@@H]7O[C@H](CO)[C@@H](O)[C@H](O)[C@H]7O)[C@H]6O)C(C)(C)[C@@H]5CC[C@]43C)[C@@H]12 to C[C@@H]1O[C@@H](O[C@H]2[C@H](O[C@H]3CC[C@@]4(C)[C@@H](CC[C@]5(C)[C@@H]4CC=C4[C@H]6CC(C)(C)CC[C@]6(C(=O)O)CC[C@]45C)[C@]3(C)CO)OC[C@H](O)[C@@H]2O)[C@H](O)[C@H](O)[C@H]1O, the EC50 falls from over 10 µg/mL to 9.6 µg/mL (≈ 12.8 µM).

COc1cccc2c1C(=O)c1c(O)c3c(c(O)c1C2=O)C[C@@](O)(C(=O)CO)C[C@@H]3O[C@H]1C[C@H](N)[C@H](O)[C@H](C)O1 [DOXORUBICIN] was tested, and the EC50 was 0.02 µg/mL (≈ 0.0368 µM).
